Test results published in ChEMBL document CHEMBL1158739, “Chemical constituents of the fruits of Morinda citrifolia (Noni) and their antioxidant activity” (J Nat Prod, 2005).
pIC50: −log10 of the molar value.

Experiments:
[1] = Antioxidant activity assessed as 3-morpholinosydnonimine-derived peroxynitrite free radical scavenging activity after 5 mins
[2] = Antioxidant activity assessed as authentic peroxynitrite free radical scavenging activity after 5 mins
[3] = system: Radical scavenging activity; assay: Antioxidant activity assessed as DPPH radical scavenging activity after 30 mins; assay type: functional
Procedure, shortened: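 Samples in DMSO were plated in triplicate with 200 µM DPPH in EtOH, 37 °C, 30 min, dark, and absorbance read at 515 nm. Percent scavenging was taken against the DMSO control, with gallic acid as positive control. Screening was at 200 µg/mL final, and actives were retested at 2.5–20 µg/mL. IC50 came from linear regression extrapolation.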

[4] = Antioxidant activity assessed as authentic peroxynitrite free radical scavenging activity […]; assay type: functional
Procedure, shortened: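 Authentic peroxynitrite (10 µM, in 0.3 N NaOH) oxidizing dihydrorhodamine 123, working solution 5 µM. Buffer was nitrogen-purged 50 mM Na2HPO4, 50 mM NaH2PO4, 90 mM NaCl and 5 mM KCl with 5 mM DTPA. Room temperature, fluorescence at ex 485/em 530 nm; background and final intensities read 5 min after treatment.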

[5] = Antioxidant activity assessed as 3-morpholinosydnonimine-derived peroxynitrite free radical scavenging activity […]; assay type: functional
Procedure, shortened: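 Peroxynitrite was generated from SIN-1 (10 µM) and measured as oxidation of dihydrorhodamine 123, working solution 5 µM. Buffer was nitrogen-purged 50 mM Na2HPO4, 50 mM NaH2PO4, 90 mM NaCl and 5 mM KCl with 5 mM DTPA. Run at room temperature, fluorescence read at ex 485/em 530 nm; background and final intensities taken 5 min after treatment.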

pIC50 [1]	pIC50 [2]	pIC50 [3]	pIC50 [4]	pIC50 [5]	Structure (SMILES)
< 4.52	< 4.52	< 4.52	–	–	CO[C@]1(CO)O[C@H](CO)[C@@H](O)[C@@H]1O
< 4.52	< 4.52	< 4.52	–	–	CO[C@@]1(CO)O[C@H](CO)[C@@H](O)[C@@H]1O
< 4.52	< 4.52	< 4.52	–	–	COC(=O)C1=CO[C@@H](O[C@@H]2O[C@H](CO)[C@@H](O)[C@H](O)[C@H]2O)C2C1[C@@H]1O[C@@H]1[C@]21O[C@@H]1O (stereo not given in full) [CITRIFOLININ B EPIMER B]
< 4.52	< 4.52	< 4.52	–	–	Nc1ccn([C@@H]2O[C@H](CO)[C@@H](O)[C@H]2O)c(=O)n1 [CYTIDINE]
< 4.52	< 4.52	< 4.52	–	–	CC[C@H](CC[C@@H](C)[C@H]1CC[C@H]2[C@@H]3CC=C4C[C@@H](O[C@@H]5O[C@H](CO)[C@@H](O)[C@H](O)[C@H]5O)CC[C@]4(C)[C@H]3CC[C@]12C)C(C)C [SITOGLUSIDE]
< 4.52	< 4.52	< 4.52	–	–	O=C1O[C@H]2C=C(CO)[C@@H](CO)[C@H]2[C@@H]1CO [BORRERIAGENIN]
< 4.52	< 4.52	< 4.52	–	–	OC[C@@H](O)[C@@H](O)[C@H](O)[C@H](O)CO [MANNITOL]
< 4.52	< 4.52	< 4.52	–	–	COC(=O)C1=CO[C@@H](O[C@@H]2O[C@H](CO)[C@@H](O)[C@H](O)[C@H]2O)C2C1[C@@H]1O[C@@H]1[C@]21O[C@H]1O (single isomer, unassigned; epimer a) [CITRIFOLININ B EPIMER A]
< 4.52	< 4.52	< 4.52	–	–	O=C1O[C@H]2C=C(CO)[C@H]3[C@H](O[C@@H]4O[C@H](CO)[C@@H](O)[C@H](O)[C@H]4O)OC=C1[C@H]32 [DEACETYLASPERULOSIDE]
–	–	< 4.52	< 4.52	< 4.52	COC(=O)C1=CO[C@@H](O[C@@H]2O[C@H](CO)[C@@H](O)[C@H](O)[C@H]2O)[C@@H]2[C@@H](CO)C[C@H](O)[C@H]12
–	–	4.77	–	–	O=C/C=C/c1ccc2c(c1)O[C@@H](CO)[C@H](c1ccc(O)c(O)c1)O2 [AMERICANIN A]
< 4.52	< 4.52	< 4.52	–	–	COC(=O)C1=CO[C@@H](O[C@@H]2O[C@H](CO)[C@@H](O)[C@H](O)[C@H]2O)[C@H]2[C@@H]1C=C[C@@]21C=C(C(=O)c2ccc(O)c(OC)c2)C(=O)O1 [DEHYDROMETHOXYGAERTNEROSIDE]
< 4.52	< 4.52	< 4.52	–	–	OC[C@H]1OC(O)[C@H](O)[C@@H](O)[C@@H]1O (stereo not given in full) [DEXTROSE]
< 4.52	< 4.52	< 4.52	–	–	C[C@@H]1O[C@@H](OC[C@H]2O[C@@H](Oc3c(-c4ccc(O)cc4)oc4cc(O)cc(O)c4c3=O)[C@H](O)[C@@H](O)[C@@H]2O)[C@H](O)[C@H](O)[C@H]1O [NICOTIFLOROSIDE]
< 4.52	< 4.52	< 4.52	–	–	COC(=O)C1=CO[C@@H](O[C@@H]2O[C@H](CO)[C@@H](O)[C@H](O)[C@H]2O)[C@H]2[C@@H]1[C@@H]1O[C@@H]1[C@@]2(O)CO

Structure (SMILES)	pIC50 [1]	pIC50 [2]	pIC50 [3]	pIC50 [4]	pIC50 [5]
O=C(O)c1cc(O)c(O)c(O)c1 [GALLIC ACID]	–	–	5.57	–	–
CC(=O)OCC1=C[C@@H]2OC(=O)C3=CO[C@@H](O[C@@H]4O[C@H](CO)[C@@H](O)[C@H](O)[C@H]4O)[C@H]1[C@@H]32 [ASPERULOSIDE]	< 4.52	< 4.52	< 4.52	–	–
CC(=O)OCC1=C[C@H](O)[C@@H]2C(C(=O)O)=CO[C@@H](O[C@H]3O[C@@H](CO)[C@H](O)[C@@H](O)[C@@H]3O)[C@H]12 [ASPERULOSIDIC ACID]	< 4.52	< 4.52	< 4.52	–	–
